Source: ChEMBL document CHEMBL4842338, “System-oriented optimization of multi-target 2,6-diaminopurine derivatives: Easily accessible broad-spectrum antivirals active against flaviviruses, influenza virus and SARS-CoV-2” (Eur J Med Chem, 2021)
The source made the active and inactive calls. No cut-off for these calls is given here.

How the values were obtained:
[1] = Selectivity index, ratio of CC50 for human Huh-7 cells to IC50 for Dengue virus serotype 2 New Guinea C infected in pre-seeded Huh-7 cells assessed as inhibition of viral replication incubated for 72 hrs by immunodetection based secondary yield reduction assay; type: toxicity, cell-based; conditions: read-out: Selectivity Index
[2] = Inhibition of Dengue virus 2 […] RNA dependent RNA polymerase incubated for 10 mins by picogreen staining based fluorescent analysis (Rvb= 0.27+/-0.03 uM); set-up: species or system dengue virus type 2
[3] = Inhibition of DENV NS5-MTase domain using GpppA2'OMe-RNA74 as a substrate incubated for 30 mins by filter binding assay; set-up: species or system dengue virus type 2
Procedure, shortened: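 MTase (1 μM) incubated with increasing inhibitor in 40 mM Tris-HCl pH 7.5, 5 mM DTT, 10 μM AdoMet ([3H]-labelled), 0.5 μM GpppA2′OMe-RNA74 substrate, 30 °C for 30 min; stopped in ice-cold 100 μM AdoHcy; DEAE filter binding, scintillation counting.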

[4] = Inhibition of full length ZIKA virus NS5 RNA dependent RNA polymerase incubated for 10 mins by picogreen staining based fluorescent analysis (Rvb= 1+/-0.2 uM)
[5] = Selectivity index, ratio of CC50 for human Huh-7 cells to IC50 for Zika virus H/PF/2013 infected in pre-seeded Huh-7 cells assessed as inhibition of viral replication incubated for 72 hrs by immunodetection based secondary yield reduction assay; type: toxicity, cell-based; conditions: read-out: Selectivity Index
[6] = Selectivity index, ratio of CC50 for MDCK cells to IC50 for Influenza A Puerto Rico/8/34/H1N1 infected in MDCK cells; type: toxicity, cell-based; conditions: dog, read-out: Selectivity Index
Procedure, shortened: (§1)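 MDCK or A549 cells (2.5 × 10⁵/well) infected with A/Puerto Rico/8/34 H1N1 for 1 h at 37 °C, then washed. Compound (0.5–20 μM) added in 2% FBS medium for 24 h, with DMSO final ≤0.2%. Virus in supernatants read by hemagglutination. CC₅₀ by MTT (2 × 10⁴ cells/well, same concentrations, 24 h, absorbance 570 nm). SI = CC₅₀/IC₅₀.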

[7] = Selectivity index, ratio of CC50 for human Huh-7 cells to IC50 for West Nile virus lineage 1 (Italy/2009) infected in pre-seeded Huh-7 cells assessed as inhibition of viral replication incubated for 48 hrs by immunodetection based direct yield reduction assay; type: toxicity, cell-based; conditions: read-out: Selectivity Index
Procedure, shortened: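 Direct yield reduction in Huh7 cells (7000/well), infected with 50 TCID₅₀ of DENV or ZIKV, or 25 TCID₅₀ of WNV. Adsorption 1 h at 37 °C, then virus removed and serial compound dilutions added. Incubated 72 h (DENV, ZIKV) or 48 h (WNV). Viral antigen immunodetected on the monolayer. IC₅₀ by non-linear regression, mean of three experiments. SI = CC₅₀ (Huh7, CellTiter-Glo luminescence)/IC₅₀.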

[8] = Selectivity index, ratio of CC50 for human A549 cells to IC50 for Influenza A Puerto Rico/8/34/H1N1 infected in human A549 cells; type: toxicity, cell-based; conditions: read-out: Selectivity Index; procedure, shortened: as §1
MDCK = test: Cytotoxicity against MDCK cells assessed as reduction in cell viability measured after 24 hrs by MTT assay; type: cell-based, Canis lupus familiaris; conditions: dog, mdck, 24 h
[9] = Antioxidant activity assessed as inhibition of ABTS radical scavenging activity at 10 uM to 1 mM measured after 10 mins; type: functional
Procedure, shortened: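 ABTS radical solution diluted in ethanol (1:100) to A734 0.70; 3.0 mL mixed with 30 μL sample in DMSO at 10 μM–1 mM; A734 read after exactly 10 min; ascorbic acid reference; % scavenging = (A0−As)/A0×100.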

[10] = biological target: Abl (Tyrosine-protein kinase ABL1) (Homo sapiens, UniProt P00519); test: Inhibition of human recombinant N terminal His6 tagged Abl (27 to end residue) assessed as residual activity at 5 uM using KKGEAIYAADFA-NH2 as a substrate in the presence of NP-40 incubated for 10 mins by scintillation counting analysis relative to control; conditions: probe KKGEAIYAADFA-NH2, read-out: Activity
Procedure, shortened: (§2)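 Compounds at fixed 5 μM; 10–50 ng kinase, substrate and NP-40/BSA per supplementary table, 10 μL at 30 °C for 10 min in low-binding tubes. Reactions spotted on filter, dried, scintillation counted. Mean ± SD of two independent experiments.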

Influenza A virus [11] = test: Antiviral activity against Influenza A Puerto Rico/8/34/H1N1 infected in MDCK cells assessed as inhibition of viral replication measured in supernatants of infected cells after 24 hrs by hemagglutination assay; type: functional, organism-based; conditions: A/Puerto Rico/8/1934(H1N1)
A549 = test: Cytotoxicity against human A549 cells assessed as reduction in cell viability measured after 24 hrs by MTT assay; type: cell-based; conditions: a549, 24 h
[12] = Inhibition of full length Dengue virus 2 NS5 RNA dependent RNA polymerase incubated for 10 mins by picogreen staining based fluorescent analysis (Rvb= 0.32+/-0.05 uM); set-up: species or system dengue virus type 2
Zika virus = test: Antiviral activity against Zika virus H/PF/2013 infected in pre-seeded Huh-7 cells assessed as inhibition of viral replication incubated for 72 hrs by immunodetection based secondary yield reduction assay; type: functional, organism-based; conditions: H/PF/2013, Huh-7, 72 h
Huh-7 = test: Cytotoxicity against human Huh-7 cells assessed as reduction in cell viability by Celltiter-Glo luminescent cell viability assay; type: cell-based; conditions: huh-7
Procedure, shortened: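 Compound-exposed cells assessed by CellTiter-Glo luminescence versus DMSO control; CC50 from dose-response.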

[13] = biological target: Fyn (Tyrosine-protein kinase Fyn) (Homo sapiens, UniProt P06241); test: Inhibition of human recombinant N terminal His6 tagged full length Fyn assessed as residual activity at 5 uM using […] as a substrate in the presence of NP-40 incubated for 10 mins by scintillation counting analysis relative to control; conditions: probe […], read-out: Activity; procedure, shortened: as §2
[14] = Inhibition of full length ZIKV NS5-MTase domain using 7MeGpppAC4 as a substrate incubated for 30 mins by filter binding assay; set-up: species or system Zika virus
[15] = biological target: PIK3CA (Phosphatidylinositol 4,5-bisphosphate 3-kinase catalytic subunit alpha isoform) (Homo sapiens, UniProt P42336); test: Inhibition of human full length PIK3CA assessed as residual activity at 5 uM using PI:PS (1:3) as a substrate incubated for 10 mins by scintillation counting analysis relative to control; conditions: full length PIK3CA enzyme, probe PI:PS (1:3), read-out: Activity
Procedure, shortened: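 Radiometric kinase reaction with 10–50 ng enzyme and compound fixed at 5 μM, 10 μL at 30 °C for 10 min. Reactions spotted on filter and counted by scintillation. Residual activity is the mean ± SD of two independent experiments.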

[16] = biological target: Src (Proto-oncogene tyrosine-protein kinase Src) (Homo sapiens, UniProt P12931); test: Inhibition of human recombinant N terminal His6 tagged full length Src assessed as residual activity at 5 uM using KVEKIGEGTYGVVYK as a substrate in the presence of NP-40 incubated for 10 mins by scintillation counting analysis relative to control; conditions: probe KVEKIGEGTYGVVYK, read-out: Activity; procedure, shortened: as §2
dengue virus type 2 = test: Antiviral activity against Dengue virus serotype 2 New Guinea C infected in pre-seeded Huh-7 cells assessed as inhibition of viral replication incubated for 72 hrs by immunodetection based secondary yield reduction assay; type: functional, organism-based; conditions: Dengue virus, New Guinea C, Huh-7, 72 h; read-out: IC50
Influenza A virus [17] = test: Antiviral activity against Influenza A Puerto Rico/8/34/H1N1 infected in human A549 cells assessed as inhibition of viral replication after 24 hrs by hemagglutination assay; type: functional, organism-based; conditions: A/Puerto Rico/8/1934(H1N1), A549, 24 h
West Nile virus = test: Antiviral activity against West Nile virus lineage 1 (Italy/2009) infected in pre-seeded Huh-7 cells assessed as inhibition of viral replication incubated for 48 hrs by immunodetection based direct yield reduction assay; type: functional, organism-based; conditions: West Nile virus, lineage 1 (Italy/2009), Huh-7, 48 h; read-out: IC50
CDK9/cyclin T1 = CDK9/cyclin T1 (Homo sapiens, UniProt P50750); test: Inhibition of human full length CDK9/ His-tagged cT1 assessed as residual activity at 5 uM using CDKtide as a substrate in the presence of BSA incubated for 10 mins by scintillation counting analysis relative to control; type: protein-complex assay; conditions: full length CDK9/His-tagged cyclin T1 complex, probe CDKtide, read-out: Activity; procedure, shortened: as §2
CDK9/cyclin T1, sequence (O60563 whole entry): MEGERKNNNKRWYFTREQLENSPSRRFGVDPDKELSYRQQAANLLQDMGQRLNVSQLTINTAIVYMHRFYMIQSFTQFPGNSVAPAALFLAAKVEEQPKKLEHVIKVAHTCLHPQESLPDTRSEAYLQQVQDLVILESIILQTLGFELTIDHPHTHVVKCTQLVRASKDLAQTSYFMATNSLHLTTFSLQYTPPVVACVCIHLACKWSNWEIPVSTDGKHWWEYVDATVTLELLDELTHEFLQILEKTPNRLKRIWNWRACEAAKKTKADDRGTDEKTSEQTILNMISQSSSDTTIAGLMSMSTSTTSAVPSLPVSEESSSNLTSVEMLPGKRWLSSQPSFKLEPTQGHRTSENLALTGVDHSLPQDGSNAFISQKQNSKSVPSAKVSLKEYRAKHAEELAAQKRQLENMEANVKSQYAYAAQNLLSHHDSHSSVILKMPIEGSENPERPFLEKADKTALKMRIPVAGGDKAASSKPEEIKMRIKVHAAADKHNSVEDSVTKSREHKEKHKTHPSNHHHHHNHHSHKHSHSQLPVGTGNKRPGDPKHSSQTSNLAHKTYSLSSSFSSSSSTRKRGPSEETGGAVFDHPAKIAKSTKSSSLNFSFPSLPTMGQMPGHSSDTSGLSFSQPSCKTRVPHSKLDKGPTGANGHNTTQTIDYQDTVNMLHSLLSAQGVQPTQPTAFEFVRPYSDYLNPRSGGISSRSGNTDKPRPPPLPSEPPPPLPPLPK
CDK9/cyclin T1, sequence (P50750 whole entry): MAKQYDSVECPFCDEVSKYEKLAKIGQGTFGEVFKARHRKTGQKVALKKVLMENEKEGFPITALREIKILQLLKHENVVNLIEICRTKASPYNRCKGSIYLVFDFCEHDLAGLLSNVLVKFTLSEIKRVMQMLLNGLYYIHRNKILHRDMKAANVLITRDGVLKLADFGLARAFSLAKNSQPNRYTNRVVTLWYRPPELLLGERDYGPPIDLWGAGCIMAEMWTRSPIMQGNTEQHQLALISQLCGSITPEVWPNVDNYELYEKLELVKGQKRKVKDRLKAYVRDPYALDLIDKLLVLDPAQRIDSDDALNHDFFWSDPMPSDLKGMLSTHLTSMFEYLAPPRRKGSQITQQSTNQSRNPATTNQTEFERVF

Abl (Tyrosine-protein kinase ABL1), sequence (P00519 whole entry): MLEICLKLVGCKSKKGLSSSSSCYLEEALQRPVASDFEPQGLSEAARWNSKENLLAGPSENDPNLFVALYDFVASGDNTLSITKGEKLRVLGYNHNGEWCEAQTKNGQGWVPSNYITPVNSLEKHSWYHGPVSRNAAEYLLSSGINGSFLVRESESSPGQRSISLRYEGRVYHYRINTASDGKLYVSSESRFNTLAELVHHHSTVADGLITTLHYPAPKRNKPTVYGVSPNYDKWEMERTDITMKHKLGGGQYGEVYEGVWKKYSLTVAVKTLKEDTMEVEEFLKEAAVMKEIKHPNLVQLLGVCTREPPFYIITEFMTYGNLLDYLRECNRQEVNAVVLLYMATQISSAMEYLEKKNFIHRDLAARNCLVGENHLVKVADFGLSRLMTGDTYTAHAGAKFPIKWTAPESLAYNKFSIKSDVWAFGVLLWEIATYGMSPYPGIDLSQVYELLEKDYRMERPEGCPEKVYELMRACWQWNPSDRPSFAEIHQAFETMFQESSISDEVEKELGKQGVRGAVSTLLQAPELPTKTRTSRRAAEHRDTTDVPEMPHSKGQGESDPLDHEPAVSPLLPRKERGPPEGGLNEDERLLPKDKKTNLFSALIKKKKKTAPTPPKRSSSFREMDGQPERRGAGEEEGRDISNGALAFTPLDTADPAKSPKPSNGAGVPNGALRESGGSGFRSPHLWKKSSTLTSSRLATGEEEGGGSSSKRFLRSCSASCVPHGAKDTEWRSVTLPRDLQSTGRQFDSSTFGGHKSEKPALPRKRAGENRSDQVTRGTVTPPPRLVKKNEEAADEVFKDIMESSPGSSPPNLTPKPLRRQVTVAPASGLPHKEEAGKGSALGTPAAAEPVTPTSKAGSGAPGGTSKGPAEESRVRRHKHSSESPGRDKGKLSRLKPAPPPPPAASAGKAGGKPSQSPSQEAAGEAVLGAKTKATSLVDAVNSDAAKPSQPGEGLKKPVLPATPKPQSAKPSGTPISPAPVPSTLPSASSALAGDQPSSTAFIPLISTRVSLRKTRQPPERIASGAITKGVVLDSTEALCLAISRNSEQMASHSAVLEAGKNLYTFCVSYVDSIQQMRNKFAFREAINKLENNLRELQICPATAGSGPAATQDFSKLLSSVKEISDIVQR
Fyn (Tyrosine-protein kinase Fyn), sequence (P06241 whole entry, the tested form may be a part): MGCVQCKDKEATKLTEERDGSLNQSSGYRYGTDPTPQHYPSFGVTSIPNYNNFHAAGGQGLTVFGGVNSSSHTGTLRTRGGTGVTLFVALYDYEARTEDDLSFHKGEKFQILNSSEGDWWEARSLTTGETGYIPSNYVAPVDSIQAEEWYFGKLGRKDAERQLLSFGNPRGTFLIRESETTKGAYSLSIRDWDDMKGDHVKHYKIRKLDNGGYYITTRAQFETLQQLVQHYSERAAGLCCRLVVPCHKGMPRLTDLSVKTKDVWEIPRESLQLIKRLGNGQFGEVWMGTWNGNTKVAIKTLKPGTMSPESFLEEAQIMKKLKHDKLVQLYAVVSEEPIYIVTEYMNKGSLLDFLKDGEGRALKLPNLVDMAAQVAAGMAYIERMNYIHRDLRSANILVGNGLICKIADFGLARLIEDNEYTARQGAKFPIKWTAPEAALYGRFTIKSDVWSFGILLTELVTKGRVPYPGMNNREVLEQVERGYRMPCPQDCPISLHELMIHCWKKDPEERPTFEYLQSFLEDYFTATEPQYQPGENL
Src (Proto-oncogene tyrosine-protein kinase Src), sequence (P12931 2-536 limits assumed): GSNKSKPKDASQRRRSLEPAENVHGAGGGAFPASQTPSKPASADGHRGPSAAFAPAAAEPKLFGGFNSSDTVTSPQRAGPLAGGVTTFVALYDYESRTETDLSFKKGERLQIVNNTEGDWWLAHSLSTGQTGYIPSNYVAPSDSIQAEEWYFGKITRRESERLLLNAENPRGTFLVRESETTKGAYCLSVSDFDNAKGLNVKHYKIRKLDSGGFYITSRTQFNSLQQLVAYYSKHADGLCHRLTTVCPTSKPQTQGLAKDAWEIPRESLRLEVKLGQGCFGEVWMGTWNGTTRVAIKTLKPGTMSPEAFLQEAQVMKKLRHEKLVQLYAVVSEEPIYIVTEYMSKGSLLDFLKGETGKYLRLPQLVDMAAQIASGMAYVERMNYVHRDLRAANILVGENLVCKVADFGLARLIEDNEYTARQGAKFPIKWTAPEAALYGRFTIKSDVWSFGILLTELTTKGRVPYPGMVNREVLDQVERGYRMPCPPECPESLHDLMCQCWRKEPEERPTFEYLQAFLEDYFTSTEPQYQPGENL
PIK3CA (Phosphatidylinositol 4,5-bisphosphate 3-kinase catalytic subunit alpha isoform), sequence (P42336 whole entry, canonical isoform): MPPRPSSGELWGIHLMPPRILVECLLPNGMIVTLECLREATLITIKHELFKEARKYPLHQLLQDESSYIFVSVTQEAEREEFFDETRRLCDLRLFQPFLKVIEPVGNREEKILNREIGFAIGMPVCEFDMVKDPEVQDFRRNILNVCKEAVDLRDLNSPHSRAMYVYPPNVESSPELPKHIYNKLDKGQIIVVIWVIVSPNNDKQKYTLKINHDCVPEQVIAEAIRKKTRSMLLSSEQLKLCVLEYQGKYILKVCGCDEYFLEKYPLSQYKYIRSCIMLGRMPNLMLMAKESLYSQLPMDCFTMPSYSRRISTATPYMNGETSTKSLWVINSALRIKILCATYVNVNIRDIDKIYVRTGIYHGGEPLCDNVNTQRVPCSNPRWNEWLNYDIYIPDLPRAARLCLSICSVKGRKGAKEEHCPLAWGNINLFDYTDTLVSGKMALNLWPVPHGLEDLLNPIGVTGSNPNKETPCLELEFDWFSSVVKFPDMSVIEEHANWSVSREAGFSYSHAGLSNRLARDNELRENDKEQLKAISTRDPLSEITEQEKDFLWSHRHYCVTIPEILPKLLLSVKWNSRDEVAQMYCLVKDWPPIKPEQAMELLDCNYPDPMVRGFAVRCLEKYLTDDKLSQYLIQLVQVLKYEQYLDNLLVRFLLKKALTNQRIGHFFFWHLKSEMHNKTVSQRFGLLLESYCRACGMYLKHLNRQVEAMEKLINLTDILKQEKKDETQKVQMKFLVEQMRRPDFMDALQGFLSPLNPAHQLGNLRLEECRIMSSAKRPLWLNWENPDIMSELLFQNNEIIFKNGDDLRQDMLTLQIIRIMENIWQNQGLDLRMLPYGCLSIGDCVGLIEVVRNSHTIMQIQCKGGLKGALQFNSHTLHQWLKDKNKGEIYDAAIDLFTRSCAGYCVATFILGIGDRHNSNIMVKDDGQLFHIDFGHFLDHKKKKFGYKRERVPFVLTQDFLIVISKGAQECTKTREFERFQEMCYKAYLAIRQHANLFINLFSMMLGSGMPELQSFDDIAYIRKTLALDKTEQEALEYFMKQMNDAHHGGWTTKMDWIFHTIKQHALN

Structure (SMILES): Fc1cccc(NNc2nc(NCCOc3ccccc3)nc3[nH]cnc23)c1
- selectivity ratio at 72 h [1]: 6
- IC50 [2]: > 100 µM
- IC50 [3]: Not Active
- IC50 [4]: 105 µM
- selectivity ratio at 72 h [5]: 8
- selectivity ratio [6]: > 5.3
- selectivity ratio at 48 h [7]: 18
- selectivity ratio [8]: 3.5
- CC50 (MDCK): 136 µM
- Activity [9]: Active
- activity at 10 min, 5 µM [10]: 67%
- IC50 (Influenza A virus [11]): 6.3 µM
- CC50 (A549): 52.4 µM
- IC50 [12]: 153 µM
- IC50 (Zika virus): 2.4 µM
- CC50 (Huh-7): 20 µM
- activity at 10 min, 5 µM [13]: > 98%
- IC50 [14]: Not Active
- activity at 10 min, 5 µM [15]: 77%
- activity at 10 min, 5 µM [16]: 84%
- IC50 (dengue virus type 2): 3.4 µM
- IC50 (Influenza A virus [17]): 14.9 µM
- IC50 (West Nile virus): 1.1 µM
- activity at 10 min, 5 µM (CDK9/cyclin T1): 88%
